Measurements as given in ChEMBL document CHEMBL4390639, “Design, Synthesis, and Biological Evaluation of Novel Allosteric Protein Disulfide Isomerase Inhibitors” (J Med Chem, 2019).
Active and inactive are the calls of the source. No cut-off for these calls is given here.

Legend:
A 172 [1] = assay: Induction of morphological changes in human A172 cells assessed as vesicle formation at 11 uM measured after 48 hrs by Giemsa-staining based microscopic analysis; type: functional, cell-based
A 172 [2] = assay: Induction of morphological changes in human A172 cells assessed as necroptotic cell death at 20 uM measured after 48 hrs by Giemsa-staining based microscopic analysis; type: functional
U-87 MG [3] = assay: Up regulation of OSGIN1 gene expression in human U87MG cells at 16 uM incubated for 4 hrs followed by bromouridine addition during last 30 mins of incubation by TRIzol-reagent based Bru-Seq analysis relative to control; type: functional, U-87MG ATCC
Method in brief: (§1)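 U87MG cells exposed to compound or DMSO vehicle for 4 h, with 2 mM bromouridine added for the final 30 min. Total RNA isolated with TRIzol; Bru-labelled nascent RNA captured on anti-BrdU antibody-conjugated magnetic beads and sequenced. Transcript abundance expressed as RPKM relative to DMSO. Experiment performed once.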

U-87 MG [4] = assay: Up regulation of PIR gene expression in human U87MG cells at 16 uM incubated for 4 hrs followed by bromouridine addition during last 30 mins of incubation by TRIzol-reagent based Bru-Seq analysis relative to control; type: functional, U-87MG ATCC; method in brief: as §1
U-87 MG [5] = assay: Down regulation of IL1B gene expression in human U87MG cells at 16 uM incubated for 4 hrs followed by bromouridine addition during last 30 mins of incubation by TRIzol-reagent based Bru-Seq analysis relative to control; type: functional, U-87MG ATCC; method in brief: as §1
U-87 MG [6] = assay: Down regulation of C8orf4 gene expression in human U87MG cells at 16 uM incubated for 4 hrs followed by bromouridine addition during last 30 mins of incubation by TRIzol-reagent based Bru-Seq analysis relative to control; type: functional, U-87MG ATCC; method in brief: as §1
U-87 MG [7] = assay: Down regulation of AC007848.1 gene expression in human U87MG cells at 16 uM incubated for 4 hrs followed by bromouridine addition during last 30 mins of incubation by TRIzol-reagent based Bru-Seq analysis relative to control; type: functional, U-87MG ATCC
U-87 MG [8] = assay: Down regulation of CD83 gene expression in human U87MG cells at 16 uM incubated for 4 hrs followed by bromouridine addition during last 30 mins of incubation by TRIzol-reagent based Bru-Seq analysis relative to control; type: functional, U-87MG ATCC
U-87 MG [9] = assay: Down regulation of AC022601.1 gene expression in human U87MG cells at 16 uM incubated for 4 hrs followed by bromouridine addition during last 30 mins of incubation by TRIzol-reagent based Bru-Seq analysis relative to control; type: functional, U-87MG ATCC
U-87 MG [10] = assay: Down regulation of KIAA0040 gene expression in human U87MG cells at 16 uM incubated for 4 hrs followed by bromouridine addition during last 30 mins of incubation by TRIzol-reagent based Bru-Seq analysis relative to control; type: functional, U-87MG ATCC
U-87 MG [11] = assay: Down regulation of PRLR gene expression in human U87MG cells at 16 uM incubated for 4 hrs followed by bromouridine addition during last 30 mins of incubation by TRIzol-reagent based Bru-Seq analysis relative to control; type: functional, U-87MG ATCC
Method in brief: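 Bru-seq in U87MG cells treated at 16 μM for 4 h; 2 mM bromouridine present during the last 30 min. TRIzol total RNA, then anti-BrdU bead capture of labelled RNA and sequencing. Readout is RPKM traces versus DMSO control. Performed once.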

U-87 MG [12] = assay: Cytotoxicity against human U87MG cells assessed as inhibition of cell proliferation at 10 uM measured after 24 hrs treatment followed by 10 days by colony formation assay relative to control
U-87 MG [13] = assay: Up regulation of TRIB3 gene expression in human U87MG cells at 10 uM incubated for 4 hrs followed by bromouridine addition during last 30 mins of incubation by TRIzol-reagent based Bru-Seq analysis relative to control; type: functional, U-87MG ATCC
Method in brief: (§2)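 U87MG cells treated 4 h with test compound (10 or 16 μM, as per line) or DMSO; 2 mM bromouridine added for final 30 min. Total RNA isolated with TRIzol, Bru-labelled nascent RNA captured with anti-BrdU antibody magnetic beads and sequenced; transcript abundance (RPKM) compared with DMSO control. Single experiment.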

U-87 MG [14] = assay: Up regulation of SLC7A11 gene expression in human U87MG cells at 10 uM incubated for 4 hrs followed by bromouridine addition during last 30 mins of incubation by TRIzol-reagent based Bru-Seq analysis relative to control; type: functional, U-87MG ATCC; method in brief: as §2
U-87 MG [15] = assay: Up regulation of NR4A1 gene expression in human U87MG cells at 10 uM incubated for 4 hrs followed by bromouridine addition during last 30 mins of incubation by TRIzol-reagent based Bru-Seq analysis relative to control; type: functional, U-87MG ATCC; method in brief: as §1
U-87 MG [16] = assay: Up regulation of CTH gene expression in human U87MG cells at 10 uM incubated for 4 hrs followed by bromouridine addition during last 30 mins of incubation by TRIzol-reagent based Bru-Seq analysis relative to control; type: functional, U-87MG ATCC; method in brief: as §1
U-87 MG [17] = assay: Up regulation of BAG3 gene expression in human U87MG cells at 10 uM incubated for 4 hrs followed by bromouridine addition during last 30 mins of incubation by TRIzol-reagent based Bru-Seq analysis relative to control; type: functional, U-87MG ATCC; method in brief: as §1
U-87 MG [18] = assay: Up regulation of SLC7A5 gene expression in human U87MG cells at 10 uM incubated for 4 hrs followed by bromouridine addition during last 30 mins of incubation by TRIzol-reagent based Bru-Seq analysis relative to control; type: functional, U-87MG ATCC; method in brief: as §2
U-87 MG [19] = assay: Up regulation of ATP6 V0D2 gene expression in human U87MG cells at 10 uM incubated for 4 hrs followed by bromouridine addition during last 30 mins of incubation by TRIzol-reagent based Bru-Seq analysis relative to control; type: functional, U-87MG ATCC; method in brief: as §1
U-87 MG [20] = assay: Up regulation of NGF gene expression in human U87MG cells at 10 uM incubated for 4 hrs followed by bromouridine addition during last 30 mins of incubation by TRIzol-reagent based Bru-Seq analysis relative to control; type: functional, U-87MG ATCC; method in brief: as §1
U-87 MG [21] = assay: Up regulation of GCNT3 gene expression in human U87MG cells at 10 uM incubated for 4 hrs followed by bromouridine addition during last 30 mins of incubation by TRIzol-reagent based Bru-Seq analysis relative to control; type: functional, U-87MG ATCC; method in brief: as §1
U-87 MG [22] = assay: Down regulation of E2F8 gene expression in human U87MG cells at 10 uM incubated for 4 hrs followed by bromouridine addition during last 30 mins of incubation by TRIzol-reagent based Bru-Seq analysis relative to control; type: functional, U-87MG ATCC
U-87 MG [23] = assay: Down regulation of CCNA2 gene expression in human U87MG cells at 10 uM incubated for 4 hrs followed by bromouridine addition during last 30 mins of incubation by TRIzol-reagent based Bru-Seq analysis relative to control; type: functional, U-87MG ATCC
U-87 MG [24] = assay: Down regulation of RAD51 gene expression in human U87MG cells at 10 uM incubated for 4 hrs followed by bromouridine addition during last 30 mins of incubation by TRIzol-reagent based Bru-Seq analysis; type: functional, cell-based; conditions: U-87MG ATCC
Method in brief: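 Nascent transcription (Bru-seq) in U87MG cells: treatment at 10 μM for 4 h, with 2 mM bromouridine added for the final 30 min. Total RNA isolated with TRIzol; Bru-labelled RNA captured using anti-BrdU antibody on magnetic beads, then sequenced. Transcript traces reported as RPKM compared with DMSO-treated cells. Single experiment.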

U-87 MG [25] = assay: Down regulation of E2F1 gene expression in human U87MG cells at 10 uM incubated for 4 hrs followed by bromouridine addition during last 30 mins of incubation by TRIzol-reagent based Bru-Seq analysis; type: functional, cell-based; conditions: U-87MG ATCC

CCCCCN(CCCCC)S(=O)(=O)c1ccc(C(=O)/C=C/c2cccc(O)c2)cc1
Activity (A 172 [1]): Active

COC(=O)c1cccc(/C=C/C(=O)c2cccc(O)c2)c1
Activity (A 172 [2]): Active | fold change (FC) (U-87 MG [3]): 5.4 | fold change (FC) (U-87 MG [4]): 4.3 | fold change (FC) (U-87 MG [5]): 5.5 | fold change (FC) (U-87 MG [6]): 4.7 | fold change (FC) (U-87 MG [7]): 2.9 | fold change (FC) (U-87 MG [8]): 2.7 | fold change (FC) (U-87 MG [9]): 2.7 | fold change (FC) (U-87 MG [10]): 2.6 | fold change (FC) (U-87 MG [11]): 2.6

N#Cc1cccc(/C=C/C(=O)c2ccc(O)cc2)c1
inhibition at 10 µM (U-87 MG [12]): < 40%

CCCCCN(CCCCC)S(=O)(=O)c1ccc(C(=O)/C=C/c2cccc(C#N)c2)cc1
fold change (FC) (U-87 MG [13]): 34.1 | fold change (FC) (U-87 MG [14]): 20.8 | fold change (FC) (U-87 MG [15]): 18.9 | fold change (FC) (U-87 MG [16]): 17.7 | fold change (FC) (U-87 MG [17]): 17.1 | fold change (FC) (U-87 MG [18]): 16.8 | fold change (FC) (U-87 MG [19]): 11.9 | fold change (FC) (U-87 MG [20]): 10 | fold change (FC) (U-87 MG [21]): 10 | fold change (FC) (U-87 MG [22]): 2.4 | fold change (FC) (U-87 MG [23]): 2.3 | Activity (U-87 MG [24]): Active | Activity (U-87 MG [25]): Active
